{"source": "ChEMBL document CHEMBL4699493", "about": "“Development of Bis-cyclic Imidazolidine-4-one Derivatives as Potent Antibacterial Agents” (J Med Chem, 2020)", "key": {"[1]": {"tested_on": "Staphylococcus aureus", "assay": "Antibacterial activity against methicillin-resistant Staphylococcus aureus ATCC 33591", "type": "functional", "procedure,_shortened": "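Broth microdilution in TSB. Strains were grown 16 h, subcultured 6 h to log phase, then diluted to 10^6 CFU/mL by OD600. Compound came from a 5 mg/mL DMSO stock diluted in TSB and serially diluted, top final concentration 25 μg/mL. MIC was the lowest concentration giving complete growth inhibition. Done ≥3 times in duplicate.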"}, "[2]": {"tested_on": "Klebsiella pneumoniae", "assay": "Antibacterial activity against Klebsiella pneumoniae ATCC 13383", "type": "functional", "procedure,_shortened": "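Broth microdilution in TSB. Stocks at 5 mg/mL in DMSO diluted with TSB to 100 μg/mL, then serially diluted; highest test concentration 25 μg/mL. Bacteria grown 16 h, subcultured 6 h to log phase, adjusted to 10^6 CFU/mL by OD600. MIC = lowest concentration giving complete growth inhibition. At least three repeats, each in duplicate.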"}, "[3]": {"assay": "Hemolytic activity against mouse RBC measured after 1 hr by microplate reader analysis", "type": "ADME, cell-based, Erythrocyte", "conditions": "mouse red blood cells (erythrocytes)", "procedure,_shortened": "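Mouse red blood cells collected by centrifugation (500–700g, 10 min), washed three times in PBS, and diluted 20-fold in PBS. Mixed with 2-fold serial dilutions of compound (starting at 1 mg/mL in PBS) and incubated 1 h at 37 °C. After centrifugation, supernatant absorbance read at 540 nm. % hemolysis calculated relative to PBS (0%) and 2% Triton (100%). At least three repeats in duplicate.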"}, "[4]": {"assay": "Selectivity ratio of HC50 for hemolytic activity against mouse RBC to MIC for methicillin-resistant Staphylococcus aureus", "type": "toxicity", "conditions": "mouse red blood cells (erythrocytes)", "procedure,_shortened": "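Mouse RBCs were washed three times in PBS and diluted in 20 volumes of PBS. They were mixed with compound 2-fold serially diluted from 1 mg/mL in PBS, incubated 1 h at 37 °C, then centrifuged; supernatant read at A540. % hemolysis was calculated against PBS (0%) and 2% Triton (100%). Done ≥3 times in duplicate. HC50 was divided by the MRSA MIC.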"}, "[5]": {"tested_on": "Staphylococcus aureus", "assay": "Antibacterial activity against methicillin-resistant Staphylococcus aureus ATCC 33591 in presence of monovalent Na+ and K+", "type": "functional", "procedure,_shortened": "(§1)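 MIC set up as in the standard broth microdilution (log-phase inoculum at 10^6 CFU/mL, complete growth inhibition end point). The medium was TSB dissolved in 1× PBS (7.5 g per 250 mL) and autoclaved, supplying Na+ and K+.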"}, "[6]": {"tested_on": "Staphylococcus epidermidis", "assay": "Antibacterial activity against methicillin-resistant Staphylococcus epidermidis RP62A in presence of monovalent Na+ and K+", "type": "functional", "procedure,_shortened": "as §1"}, "[7]": {"tested_on": "Escherichia coli", "assay": "Antibacterial activity against Escherichia coli ATCC 25922 in presence of monovalent Na+ and K+", "type": "functional", "procedure,_shortened": "(§2)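 MIC by the standard broth dilution method, in medium made by dissolving TSB powder in 1× PBS (7.5 g per 250 mL), autoclaved, to supply Na+ and K+. Inoculum of log-phase bacteria at 10^6 CFU/mL. MIC = lowest concentration completely inhibiting growth.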"}, "[8]": {"tested_on": "Klebsiella pneumoniae", "assay": "Antibacterial activity against Klebsiella pneumoniae ATCC 13383 in presence of monovalent Na+ and K+", "type": "functional", "procedure,_shortened": "as §2"}, "[9]": {"tested_on": "Escherichia coli", "assay": "Antibacterial activity against Escherichia coli ATCC 25922 in presence of divalent Ca2+", "type": "functional", "procedure,_shortened": "(§3)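 MIC by the standard TSB broth dilution method, in TSB made with DI water and supplemented with CaCl2 to 2 mM. Inoculum of log-phase bacteria at 10^6 CFU/mL. MIC = lowest concentration completely inhibiting growth.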"}, "[10]": {"tested_on": "Klebsiella pneumoniae", "assay": "Antibacterial activity against Klebsiella pneumoniae ATCC 13383 in presence of divalent Ca2+", "type": "functional", "procedure,_shortened": "as §3"}, "[11]": {"tested_on": "Staphylococcus aureus", "assay": "Bactericidal activity against methicillin-resistant Staphylococcus aureus ATCC 33591 at 24 to 48 microg/ml measured upto 60 mins by time kill assay", "type": "functional, organism-based", "conditions": "dose microg/ml 24-48, time min <=60", "procedure,_shortened": "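Mid-log MRSA (overnight culture in TSB at 37 °C with shaking, then 6 h subculture) at 10^6 CFU/mL was exposed to 6, 12, 24 or 48 μg/mL at 37 °C for 10, 30, 60 and 120 min. Samples were diluted 10^2-fold, plated on TSB agar, incubated 20 h at 37 °C, and colonies counted. Untreated control; three repeats.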"}, "[12]": {"tested_on": "Cell membrane", "assay": "Induction of cell membrane disruption in Escherichia coli ATCC 25922 assessed as propidium iodide-positive cells at 2 times MIC after 2 hrs by fluorescence microscopic analysis", "type": "subcellular", "procedure,_shortened": "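Bacteria from a 10^6 CFU/mL suspension diluted 100-fold and treated with compound at 2 × MIC for 2 h. Cells pelleted (4000g, 15 min, 4 °C), washed three times in PBS, and stained 15 min with PI (5 μg/mL) and DAPI (10 μg/mL). Imaged by oil-immersion fluorescence microscopy; untreated controls included. Three repeats in duplicate.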"}, "[13]": {"tested_on": "Cell membrane", "assay": "Induction of cell membrane disruption in methicillin-resistant Staphylococcus aureus ATCC 33591 assessed as propidium iodide-positive cells at 2 times MIC after 2 hrs by fluorescence microscopic analysis", "type": "subcellular", "procedure,_shortened": "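A 10^6 CFU/mL suspension was diluted 100-fold and treated at 2× MIC for 2 h. Cells were pelleted (4000g, 15 min, 4 °C), washed three times in PBS, then stained 15 min with PI (5 μg/mL) and DAPI (10 μg/mL). Imaged by oil-immersion fluorescence microscopy alongside an untreated control. Three repeats in duplicate.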"}, "[14]": {"tested_on": "Cell membrane", "assay": "Induction of cell membrane depolarization in Escherichia coli ATCC 25922 assessed as increase in fluorescence intensity measured after 30 mins by DiSC3 staining based fluorescence spectroscopic technique", "type": "subcellular", "procedure,_shortened": "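Mid-log E. coli washed in 5 mM HEPES/5 mM glucose and resuspended in HEPES/glucose/100 mM KCl to OD600 about 0.05. DiSC3(5) added (8 μL of a 10 μM solution per 200 μL). Fluorescence (ex 622 nm, em 670 nm) read at room temperature for 30 min, then compound added at 0.5, 1, 2 and 4 × MIC and monitoring continued. Controls: untreated and 1% Triton X-100. Three repeats in duplicate.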"}, "[15]": {"tested_on": "Cell membrane", "assay": "Induction of inner membrane permeabilization in methicillin-resistant Staphylococcus aureus ATCC 33591 at 2 times MIC measured for 12 mins by propidium iodide staining based fluorescence microscopic analysis", "type": "functional, subcellular", "procedure,_shortened": "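Mid-log cells were washed in 5 mM HEPES/5 mM glucose and set at 10^6 CFU/mL, then mixed with PI (10 μM stock). Baseline fluorescence (ex 535/em 617 nm) was read about 8 min at 2-min intervals. Compound was then added and reading continued for 12 min. Water-only negative control; three repeats.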"}, "[16]": {"tested_on": "Cell membrane", "assay": "Induction of cell membrane disruption in Escherichia coli ATCC 25922 at 2 times MIC after 2 hrs by transmission electron microscopic analysis", "type": "subcellular", "procedure,_shortened": "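Bacteria at 10^6 CFU/mL treated with compound at 2 × MIC for 2 h at 37 °C; untreated controls included. Cells pelleted, washed three times in PBS, resuspended in deionized water, dropped onto grids, blotted, vacuum-dried at 50 °C for 30 s, and imaged by TEM.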"}, "[17]": {"tested_on": "Cell membrane", "assay": "Induction of cell membrane disruption in methicillin-resistant Staphylococcus aureus ATCC 33591 at 2 times MIC after 2 hrs by transmission electron microscopic analysis", "type": "subcellular", "procedure,_shortened": "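Bacteria at 10^6 CFU/mL were treated at 2× MIC for 2 h at 37 °C, pelleted, washed three times in PBS and resuspended in deionized water. Samples were dropped on grids, blotted, dried under vacuum at 50 °C for 30 s, then imaged by TEM. Untreated control.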"}}, "note": "Activity calls are given as the source filed them. The calls are words filed in the database; no cut-off is given here.", "data": [{"smiles": "CCCCCCCCCC(=O)N[C@@H](CCCCN)CN1CC(=O)N(c2ccc(N3CN(C[C@H](CCCCN)NC(=O)CCCCCCCCC)CC3=O)cc2)C1", "values": [{"measurement": "MIC", "setting": "[1]", "value": 2, "unit": "µg/mL"}, {"measurement": "MIC", "setting": "[2]", "value": 5, "unit": "µg/mL"}, {"measurement": "HC50 at 1 h", "setting": "[3]", "value": "> 250", "unit": "µg/mL"}, {"measurement": "selectivity ratio", "setting": "[4]", "value": "> 125"}, {"measurement": "MIC", "setting": "[5]", "value": 4, "unit": "µg/mL"}, {"measurement": "MIC", "setting": "[6]", "value": 7, "unit": "µg/mL"}, {"measurement": "MIC", "setting": "[7]", "value": 5, "unit": "µg/mL"}, {"measurement": "MIC", "setting": "[8]", "value": 7, "unit": "µg/mL"}, {"measurement": "MIC", "setting": "[9]", "value": 7, "unit": "µg/mL"}, {"measurement": "MIC", "setting": "[10]", "value": 5, "unit": "µg/mL"}, {"measurement": "Activity", "setting": "[11]", "value": "Active"}, {"measurement": "Activity", "setting": "[12]", "value": "Active"}, {"measurement": "Activity", "setting": "[13]", "value": "Active"}, {"measurement": "Activity", "setting": "[14]", "value": "Dose-dependent effect"}, {"measurement": "Activity", "setting": "[15]", "value": "Active"}, {"measurement": "Activity", "setting": "[16]", "value": "Active"}, {"measurement": "Activity", "setting": "[17]", "value": "Active"}]}]}
